This note sets out measurements from ChEMBL document CHEMBL4422612, “Small Molecule Inhibitor that Stabilizes the Autoinhibited Conformation of the Oncogenic Tyrosine Phosphatase SHP2” (J Med Chem, 2019).

The target of assay [1] is T1, Tyrosine-protein phosphatase non-receptor type 11 (Homo sapiens) (UniProt Q06124).
T1 sequence (whole entry): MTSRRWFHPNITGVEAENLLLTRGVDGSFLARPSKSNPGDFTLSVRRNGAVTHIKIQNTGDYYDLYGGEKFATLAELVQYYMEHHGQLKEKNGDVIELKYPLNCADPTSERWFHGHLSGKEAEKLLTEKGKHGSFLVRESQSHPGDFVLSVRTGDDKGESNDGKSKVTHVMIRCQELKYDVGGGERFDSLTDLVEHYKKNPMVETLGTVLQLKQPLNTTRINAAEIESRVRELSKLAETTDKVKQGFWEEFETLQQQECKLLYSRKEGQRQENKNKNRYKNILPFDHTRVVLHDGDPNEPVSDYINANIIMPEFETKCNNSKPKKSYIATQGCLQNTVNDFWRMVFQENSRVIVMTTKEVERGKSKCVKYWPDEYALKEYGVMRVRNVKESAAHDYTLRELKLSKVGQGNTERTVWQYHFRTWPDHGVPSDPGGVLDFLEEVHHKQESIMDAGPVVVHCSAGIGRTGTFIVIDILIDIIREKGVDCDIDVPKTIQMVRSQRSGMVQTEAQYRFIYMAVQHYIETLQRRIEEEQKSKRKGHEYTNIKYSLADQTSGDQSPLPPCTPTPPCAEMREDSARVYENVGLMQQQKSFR
As to the kind of experiment: Mixed type inhibition of human wild-type full length SHP2 assessed as substrate [Et] at 10 uM using H-Glu-Phe-pTyr-Ala-Glu-Val-Gly-Arg-Ser-Pro-Pro-Asp-Pro-Ala-Lys as substrate by Lineweaver-Burk plot analysis (reference value: 0.029 uM).

For assay [2], the target named is T1, Tyrosine-protein phosphatase non-receptor type 11 (Homo sapiens). As to the kind of experiment: Stable inhibition of human wild-type full length SHP2 at 5 to 20 uM using H-Glu-Phe-pTyr-Ala-Glu-Val-Gly-Arg-Ser-ProPro-Asp-Pro-Ala-Lys as substrate followed by 3 times wash out with phosphate buffer by phosphatase assay.
Assay [3] has the same target. As to the kind of experiment: Inhibition of wild type recombinant human SHP2 at 50 uM using H-Glu-Phe-pTyr-Ala-Glu-Val-Gly-Arg-Ser-Pro-Pro-Asp-Pro-Ala-Lys as substrate preincubated for 30 mins followed by substrate addition and measured after 30 mins by Malachite Green-reagent based assay. The gist of the method: (§1)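 Full-length SHP2 or SHP1 (0.1 µg) preincubated with compound 30 min at room temperature in 25 mM Tris-HCl pH 7.4, 50 mM NaCl, 5 mM DTT, 2.5 mM EDTA. Phospho-peptide substrate added to 50 µM final; 30 min at 30 °C. Released phosphate read by Malachite Green at OD620. IC50 from six concentrations; three experiments.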

Assay [4] has the same target. As to the kind of experiment: Inhibition of human wild-type full length SHP2 at 20 uM using H-Glu-Phe-pTyr-Ala-Glu-Val-Gly-Arg-Ser-ProPro-Asp-Pro-Ala-Lys as substrate in presence of 0.001% Triton X. The gist of the method:
as §1

Assay [5] relates to NCI-H596. As to the kind of experiment: Growth inhibition of human NCI-H596 cells after 48 hrs by cell proliferation-based assay. In kind it is functional. The method, boiled down: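 H661 (PTPN11 N58S/+) and H596 (WT PTPN11) lung cancer cells exposed to a concentration series for 48 h, DMSO as control. Cell number measured by One Solution proliferation assay. Triplicates from one of three repeated experiments.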

For assay [6], the system named is NCI-H661. As to the kind of experiment: Induction of cell cycle arrest in human NCI-H661 cells at 10 to 20 uM after 24 hrs by propidium iodide-staining based FACS analysis. In kind it is functional. The gist of the method: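 H661 cells treated with 0, 10 or 20 µM for 24 h; cell cycle profile by propidium iodide staining and FACS. Profiles are representative of three independent experiments.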
(In flow cytometry, cells or beads pass a laser one at a time.)

Assay [7] concerns T2, Tyrosine-protein phosphatase non-receptor type 11 (Mus musculus), P35235 [E76K].
T2 sequence (whole entry): T1 sequence (whole entry) with E76K, M450V, A550V, K590R
As to the kind of experiment: Inhibition of Ptpn11 E76K mutant in Ptpn11 E76K mutant /Mx1-Cre containing mouse bone marrow cells assessed as reduction in GM-CSF-induced colony forming units at 1.25 to 5 uM after 7 days by inverted microscopy. The method, boiled down:
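Bone marrow from Ptpn11 E76K/+/Mx1-Cre+ and +/+/Mx1-Cre+ mice, 2×10⁴ cells/mL, in 0.9% methylcellulose IMDM with 30% FBS and GM-CSF 1.0 ng/mL, plus compound or DMSO. CFU-GM and CFU-M counted at day 7, normalized to WT DMSO colonies. Mean ± SD of three experiments.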

Assay [8] shares this test system. As to the kind of experiment: Inhibition of PTPN11 E76K mutant in mouse embryonic fibroblasts assessed as inhibition of cell growth at 6 uM after 24 to 72 hrs by cell proliferation-based assay. The gist of the method: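 Ptpn11 E76K/+ and Ptpn11 +/+ MEFs treated with 6 µM compound; cell number read by One Solution proliferation assay. Triplicates from one of three experiments.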

The target of assay [9] is T1, Tyrosine-protein phosphatase non-receptor type 11 (Homo sapiens). As to the kind of experiment: Binding affinity to His-tagged SHP2 (unknown origin) assessed as melting temperature at 60 uM measured every 50 secs by thermal shift assay (reference value: 43.5 +/- 0.95 degC).

The structures appear in SMILES notation. Where a chain is given by its changes, count along the chain named. Calls of active or inactive are those of the source. The rule behind the calls is not given here.

Take `CCOc1cc(O)c(C(=O)/C=C/c2ccc(Cl)cc2Cl)cc1CN1CCC=C(n2c(=O)[nH]c3ccccc32)C1`: the Activity in assay [1] stood at 0.029 µM. The inhibition result in assay [2], in assay [3], in [4] and in [7] was “Active” in each case. The “growth inhibition (GI)” value in [5] was “Dose-dependent effect”. The outcome in [6] was Active. Besides, the “growth inhibition (GI)” value in [8] is “Active”. Moreover, the melting temperature (Tm) in assay [9] is 48.2 °C.

By Tm is commonly meant the temperature at which the thermal transition is half complete.
